The values below come from ChEMBL document CHEMBL4811241, “Revisiting Pyrazolo[3,4-d]pyrimidine Nucleosides as Anti-Trypanosoma cruzi and Antileishmanial Agents” (J Med Chem, 2021).

Usually IC50 stands for the concentration that gives 50% inhibition. The term CC50 denotes the concentration giving 50% cytotoxicity.

Data set [1] has as its system Trypanosoma cruzi. As to the kind of experiment: Antitrypanosomal activity against nifurtimox-sensitive Trypanosoma cruzi Tulahuen CL2 infected in human MRC-5 SV2 cells assessed as inhibition of parasite growth measured after 7 days by spectrophotometric analysis. As to conditions: Tulahuen CL2, MRC-5 SV2, 168 h. In kind it is functional, organism-based.
A short description of data set [2]: Cytotoxicity against human MRC-5 SV2 cells assessed as reduction in cell growth measured after 3 days by resazurin dye based fluorometric analysis. Particulars: time 3 day.
Data set [3] deals with Leishmania infantum. As to the kind of experiment: Antileishmanial activity against amastigote form of Leishmania infantum MHOM/MA(BE)/67 infected in Swiss mouse peritoneal macrophages assessed as reduction in parasite growth treated at 2 hrs post-infection and measured after 5 days by Giemsa staining based microscopic analysis. Particulars: MHOM/MA(BE)/67, Peritoneal macrophage. It counts as functional, organism-based. In a few lines:
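Swiss mouse peritoneal macrophages, harvested after 2-day potato-starch stimulation, infected 48 h after plating; compounds added 2 h post-infection.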

Data set [4] is described as follows: Cytotoxicity against Swiss mouse peritoneal macrophages assessed as cell detachment, lysis and granulation measured after 5 days by microscopic analysis. Particulars: time 5 day. In kind it is cell-based, Peritoneal macrophage. In short, it runs like this: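 Scored within the Leishmania macrophage assay over 5 days: detachment, lysis and granulation judged semi-quantitatively by microscopy across at least 500 cells. CC50 derived from % reduction in normal cells versus untreated wells.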

Data set [5] can be described thus: Selectivity index, ratio of CC50 for human MRC-5 SV2 cells to IC50 for antitrypanosomal activity against nifurtimox-sensitive Trypanosoma cruzi Tulahuen CL2 infected in human MRC-5 SV2 cells. In kind it is toxicity, cell-based. As to conditions: read-out: Ratio CC50/IC50. In a few lines:
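Ratio of MRC-5SV2 CC50 (3-day resazurin assay) to IC50 against T. cruzi amastigotes in MRC-5SV2 cells (7-day CPRG assay).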

Molecules are shown by their SMILES.

In the case of `O=c1[nH]cnc2c1cnn2[C@@H]1O[C@H](CO)[C@@H](F)[C@H]1O`, the IC50 in data set [1] and in data set [3] was above 64 µM each time. In addition, the CC50 at 72 h in data set [2] is above 64 µM. For the same compound, the CC50 at 120 h in data set [4] is above 64 µM.
In the case of `O=c1[nH]cnc2c1c(Br)nn2[C@@H]1O[C@H](CO)[C@@H](F)[C@H]1O`, the IC50 in data set [1] and in data set [3] was above 64 µM throughout. Besides, in data set [2], the CC50 at 72 h was above 64 µM. Besides, in data set [4], the CC50 at 120 h was above 64 µM.
`Cc1cc(-c2nn([C@@H]3O[C@H](CO)[C@@H](O)[C@H]3O)c3ncnc(N)c23)ccc1Cl`: the IC50 in data set [1] is 0.81 µM; in data set [3], above 64 µM. Also, the CC50 at 72 h in data set [2] is above 64 µM. The selectivity ratio in data set [5] was above 79. Besides, the CC50 at 120 h in data set [4] is above 64 µM.
Regarding `O=c1[nH]cnc2c1cnn2[C@@H]1O[C@H](CO)C[C@H]1O`, the IC50 in data set [1] and in data set [3] was above 64 µM throughout. The CC50 at 72 h in data set [2] was above 64 µM. The CC50 at 120 h in data set [4] was above 64 µM.
For the compound `Nc1ncnc2c1c(-c1cccs1)nn2[C@@H]1O[C@H](CO)[C@@H](O)[C@H]1O`, the IC50 in data set [1] is 10.4 µM; in data set [3] it was above 64 µM. For the same compound, the CC50 at 72 h in data set [2] was determined as 32 µM. Besides, the selectivity ratio in data set [5] was found to be 3. The CC50 at 120 h in data set [4] is above 64 µM.
On to `Nc1ncnc2c1c(CCc1ccccc1)nn2[C@@H]1O[C@H](CO)[C@@H](O)[C@H]1O`, for which the IC50 in data set [1] is 52.3 µM; in data set [3] it was above 64 µM. Besides, the CC50 at 72 h in data set [2] is above 64 µM. The selectivity ratio in data set [5] was above 1. The CC50 at 120 h in data set [4] was above 64 µM.
Turning to `Nc1ncnc2c1c(-c1ccc(Cl)c(F)c1)nn2[C@@H]1O[C@H](CO)[C@@H](O)[C@H]1O`, the IC50 was 1.19 µM in data set [1] and above 64 µM in data set [3]. The CC50 at 72 h in data set [2] was above 64 µM. In addition, the selectivity ratio in data set [5] is above 54. In addition, in data set [4], the CC50 at 120 h is above 64 µM.
Consider `Nc1ncnc2c1c(C(=O)NCc1ccccc1)nn2[C@@H]1O[C@H](CO)[C@@H](O)[C@H]1O`, for which the IC50 in data set [1] and in data set [3] was above 64 µM each time. Also, the CC50 at 72 h in data set [2] is above 64 µM. Besides, the CC50 at 120 h in data set [4] is above 64 µM.
As to `Nc1ncnc2c1c(-c1ccc(F)c(F)c1)nn2[C@@H]1O[C@H](CO)[C@@H](O)[C@H]1O`, the IC50 in data set [1] is 4.24 µM; in data set [3], above 64 µM. For the same compound, in data set [2], the CC50 at 72 h is above 64 µM. The selectivity ratio in data set [5] was above 15. Further, the 50% cytotoxic concentration (CC50) at 120 h in data set [4] was above 64 µM.
For the compound `Nc1ncnc2c1c(-c1ccc(Cl)c(Cl)c1)nn2[C@@H]1O[C@H](CO)[C@@H](O)[C@H]1O`, the IC50 was 2.82 µM in data set [1] and above 64 µM in data set [3]. Further, the CC50 at 72 h in data set [2] is above 64 µM. The selectivity ratio in data set [5] was above 23. Besides, the CC50 at 120 h in data set [4] is above 64 µM.
Regarding `CCc1nn([C@@H]2O[C@H](CO)[C@@H](O)[C@H]2O)c2ncnc(N)c12`, the IC50 in data set [1] and in data set [3] was above 64 µM in each case. In addition, the CC50 at 72 h in data set [2] is above 64 µM. Besides, the CC50 at 120 h in data set [4] was above 64 µM.
With `N#Cc1cc(-c2nn([C@@H]3O[C@H](CO)[C@@H](O)[C@H]3O)c3ncnc(N)c23)ccc1Cl`, the IC50 in data set [1] and in data set [3] was above 64 µM throughout. The CC50 at 72 h in data set [2] is above 64 µM. Moreover, the CC50 at 120 h in data set [4] is above 64 µM.
Regarding `Nc1ncnc2c1c(Br)nn2[C@@H]1O[C@H](CO)C[C@H]1O`, the IC50 in data set [1] is 38.5 µM; in data set [3], above 64 µM. The CC50 at 72 h in data set [2] turned out to be 2.2 µM. Besides, the 50% cytotoxic concentration (CC50) at 120 h in data set [4] is above 64 µM.
Regarding `Nc1ncnc2c1cnn2[C@@H]1O[C@H](CO)[C@@H](F)[C@H]1O`, the half-maximal inhibitory concentration (IC50) in data set [1] and in data set [3] was above 64 µM throughout. The 50% cytotoxic concentration (CC50) at 72 h in data set [2] is above 64 µM. Besides, the 50% cytotoxic concentration (CC50) at 120 h in data set [4] was above 64 µM.
For `CC(C)(C)c1ccc(-c2nn([C@@H]3O[C@H](CO)[C@@H](O)[C@H]3O)c3ncnc(N)c23)cc1`, the IC50 in data set [1] and in data set [3] was above 64 µM throughout. In addition, in data set [2], the CC50 at 72 h was above 64 µM. The CC50 at 120 h in data set [4] is above 64 µM.
Regarding `Nc1ncnc2c1cnn2[C@@H]1O[C@H](CO)C[C@H]1O`, the IC50 in data set [1] and in data set [3] was above 64 µM in each case. For the same compound, the CC50 at 72 h in data set [2] is above 64 µM. Besides, in data set [4], the CC50 at 120 h was above 64 µM.
For `Nc1ncnc2c1c(-c1nnn[nH]1)nn2[C@@H]1O[C@H](CO)[C@@H](O)[C@H]1O`, the IC50 in data set [1] and in data set [3] was above 64 µM throughout. The CC50 at 72 h in data set [2] is above 64 µM. Besides, the CC50 at 120 h in data set [4] was above 64 µM.
With `Nc1ncnc2c1c(Br)nn2[C@H]1C[C@H](O)[C@@H](CO)O1`, the IC50 in data set [1] is 53.2 µM; in data set [3], above 64 µM. In addition, the CC50 at 72 h in data set [2] turned out to be 24.9 µM. The CC50 at 120 h in data set [4] is above 64 µM.
Turning to `CCCCCCCCCCCCCCCCOP(=O)([O-])OCC[N+](C)(C)C` [MILTEFOSINE], the IC50 in data set [3] was determined as 7.47 µM.
Turning to `Oc1ncnc2[nH]nc(Br)c12`, the concentration for half-maximal inhibition (IC50) in data set [1] and in data set [3] was above 64 µM in each case. For the same compound, the CC50 at 72 h in data set [2] is above 64 µM. Moreover, the CC50 at 120 h in data set [4] is above 64 µM.
As for `O=c1[nH]cnc2c1c(Br)nn2[C@@H]1O[C@H](CO)C[C@H]1O`, the IC50 in data set [1] and in data set [3] was above 64 µM each time. Besides, the CC50 at 72 h in data set [2] is above 64 µM. In addition, the CC50 at 120 h in data set [4] was above 64 µM.
As to `Nc1ncnc2c1c(C(=O)N1CCCC1)nn2[C@@H]1O[C@H](CO)[C@@H](O)[C@H]1O`, the concentration for half-maximal inhibition (IC50) in data set [1] and in data set [3] was above 64 µM throughout. In addition, the CC50 at 72 h in data set [2] was above 64 µM. The CC50 at 120 h in data set [4] was above 64 µM.
With `Nc1ncnc2c1c(C1CC1)nn2[C@@H]1O[C@H](CO)[C@@H](O)[C@H]1O`, the IC50 in data set [1] and in data set [3] was above 64 µM throughout. Also, the cytotoxic concentration (CC50) at 72 h in data set [2] was above 64 µM. Also, the CC50 at 120 h in data set [4] was above 64 µM.
In the case of `Nc1ncnc2c1c(Oc1ccc(Cl)cc1)nn2[C@@H]1O[C@H](CO)[C@@H](O)[C@H]1O`, the IC50 in data set [1] and in data set [3] was above 64 µM each time. The CC50 at 72 h in data set [2] was above 64 µM. For the same compound, the CC50 at 120 h in data set [4] was above 64 µM.
In the case of `N#Cc1cc(-c2ccc(-c3nn([C@@H]4O[C@H](CO)[C@@H](O)[C@H]4O)c4ncnc(N)c34)cc2C#N)ccc1Cl`, the IC50 in data set [1] and in data set [3] was above 64 µM in each case. The CC50 at 72 h in data set [2] is above 64 µM. Besides, the CC50 at 120 h in data set [4] is above 64 µM.
Turning to `Nc1ncnc2c1c(N1CCCC1)nn2[C@@H]1O[C@H](CO)[C@@H](O)[C@H]1O`, the IC50 in data set [1] and in data set [3] was above 64 µM each time. The CC50 at 72 h in data set [2] is above 64 µM. The half-maximal cytotoxic concentration (CC50) at 120 h in data set [4] is above 64 µM.
Consider `Nc1ncnc2c1c(CN1CCOCC1)nn2[C@@H]1O[C@H](CO)[C@@H](O)[C@H]1O`, for which the concentration for half-maximal inhibition (IC50) in data set [1] and in data set [3] was above 64 µM in each case. In data set [2], the CC50 at 72 h was above 64 µM. Moreover, the CC50 at 120 h in data set [4] was above 64 µM.
Consider `Nc1ncnc2c1cnn2[C@H]1C[C@H](O)[C@@H](CO)O1`, for which the IC50 in data set [1] and in data set [3] was above 64 µM in each case. Moreover, the CC50 at 72 h in data set [2] is above 64 µM. The CC50 at 120 h in data set [4] was above 64 µM.
With `O=c1[nH]cnc2c1c(Br)nn2[C@@H]1O[C@H](CO)[C@@H](O)[C@H]1O`, the IC50 in data set [1] and in data set [3] was above 64 µM each time. Moreover, the 50% cytotoxic concentration (CC50) at 72 h in data set [2] was above 64 µM. In addition, the CC50 at 120 h in data set [4] was above 64 µM.
